Ki, inhibition and growth data for twelve compounds are collected here from ChEMBL document CHEMBL3286129, “Optimization of peptidomimetic boronates bearing a P3 bicyclic scaffold as proteasome inhibitors” (Eur J Med Chem, 2014).

The structures appear in SMILES notation. Activity calls are given as the source filed them. The calls are words filed in the database; no cut-off is given here.

The target in one assay is Chymotrypsinogen A (Bos taurus, UniProt P00766). Put plainly: Inhibition of bovine pancreatic alpha-chymotrypsin using Suc-Leu-Leu-Val-Tyr-AMC as substrate by fluorescence assay. The gist of the method:
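Enzyme incubated at 20 °C in 50 mM Tris pH 8.0, 100 mM NaCl, 5 mM EDTA, 7.5% DMSO with varied inhibitor concentrations. Substrate hydrolysis followed for 10 min. Ki from progress curves; mean of three determinations.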

Assay [1] addresses Proteasome Macropain subunit (Homo sapiens) (UniProt P49721). Kind of assay: Inhibition of trypsin-like activity of 20S proteasome in human erythrocytes using Boc-Leu-Arg-Arg-AMC as substrate by fluorescence assay. Format: cell-based. Summed up: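 Human 20S proteasome 0.0025 mg/mL at 30 °C in 50 mM Tris pH 7.4, 50 mM NaCl, 0.5 mM EDTA, 0.03% SDS, 7.5% DMSO. Varied inhibitor concentrations; AMC release monitored continuously for 10 min, ex 380/em 460 nm. Ki derived from progress-curve IC50 fit.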

In assay [2] the target is T1, Proteasome Macropain subunit MB1 (Homo sapiens, UniProt P28074).
T1 sequence (P28074 whole entry): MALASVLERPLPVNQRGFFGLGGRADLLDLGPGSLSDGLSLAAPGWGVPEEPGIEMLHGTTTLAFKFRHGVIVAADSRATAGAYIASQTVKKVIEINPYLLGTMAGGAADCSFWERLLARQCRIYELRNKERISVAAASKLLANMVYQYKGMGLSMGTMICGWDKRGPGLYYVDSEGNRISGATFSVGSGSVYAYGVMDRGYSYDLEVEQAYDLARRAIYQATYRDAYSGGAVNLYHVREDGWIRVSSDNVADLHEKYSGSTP
Kind of assay: Inhibition of chymotrypsin-like activity of 20S proteasome in human erythrocytes using Suc-Leu-Leu-Val-Tyr-AMC as substrate by fluorescence assay.

Assay [3] has as its target Proteasome component C5 (Homo sapiens) (UniProt P20618). Put plainly: Inhibition of PGPH-like activity of 20S proteasome in human erythrocytes using Z-Leu-Leu-Glu-AMC as substrate at 20 uM by fluorescence assay relative to control. Summed up:
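Single-concentration screen of PGPH activity. Human 20S proteasome (0.004 mg/mL) at 30 °C in 50 mM Tris pH 7.5 with 25 mM KCl, 10 mM NaCl, 1 mM MgCl2, 0.03% SDS, 5% DMSO; equivalent DMSO as control. AMC fluorescence at ex 380/em 460 nm.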

Assay [4] addresses T2, Proteasome Macropain subunit MB1 (Homo sapiens) (UniProt P28074).
T2 sequence (whole entry): T1 sequence (P28074 whole entry)
Put plainly: Inhibition of chymotrypsin-like activity of 20S proteasome in human erythrocytes using Suc-Leu-Leu-Val-Tyr-AMC as substrate at 20 uM by fluorescence assay relative to control. Summed up: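 Single inhibitor concentration, equivalent DMSO as negative control. AMC fluorescence read at ex 380/em 460 nm; percent inhibition of ChT-L activity.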

For another assay, the target named is T3, Proteasome component C5 (Homo sapiens, UniProt P20618).
T3 sequence (P20618 whole entry): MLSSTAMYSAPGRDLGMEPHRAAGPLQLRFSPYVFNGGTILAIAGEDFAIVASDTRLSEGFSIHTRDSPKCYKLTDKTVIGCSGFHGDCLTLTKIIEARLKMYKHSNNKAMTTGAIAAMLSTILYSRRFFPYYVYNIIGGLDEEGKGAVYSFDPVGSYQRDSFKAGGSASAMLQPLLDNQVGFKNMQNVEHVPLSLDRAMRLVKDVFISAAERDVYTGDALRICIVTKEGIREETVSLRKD
Put plainly: Inhibition of PGPH-like activity of 20S proteasome in human erythrocytes using Z-Leu-Leu-Glu-AMC as substrate by fluorescence assay. Summed up: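 Human 20S proteasome 0.004 mg/mL, 30 °C, 50 mM Tris pH 7.5 with 25 mM KCl, 10 mM NaCl, 1 mM MgCl2, 0.03% SDS, 5% DMSO. Ki from 4-parameter IC50 fit of progress curves, corrected to zero substrate via Km. Mean of three.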

Assay [5] in a line: Cytotoxicity against human colon cancer cells assessed as cell growth at 10 uM relative to control. Format: functional. Particulars: Cancer cell lines, read-out: Activity. Summed up:
(§1)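 Single-concentration screen against a panel of human cancer cell lines. Each value is the mean percent growth across the cell lines of that tumour subpanel.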

The nature of assay [6]: Cytotoxicity against human NSCLC cells assessed as cell growth at 10 uM relative to control. Format: functional. Particulars: read-out: Activity. The gist of the method: as §1
The nature of assay [7]: Cytotoxicity against human CNSC cells assessed as cell growth at 10 uM relative to control. Format: functional. The note with it: read-out: Activity. The gist of the method: as §1
Assay [8] in a line: Cytotoxicity against human ovarian cancer cells assessed as cell growth at 10 uM relative to control. The assay is classed as functional. Particulars: Cancer cell lines, read-out: Activity. Summed up:
as §1

Assay [9] is described as follows: Cytotoxicity against human melanoma cells assessed as cell growth at 10 uM relative to control. Particulars: read-out: Activity. The assay is classed as functional. The gist of the method: as §1
The nature of assay [10]: Cytotoxicity against human prostate cancer cells assessed as cell growth at 10 uM relative to control. Particulars: Cancer cell lines, read-out: Activity. Format: functional. The gist of the method: as §1
Assay [11] in a line: Cytotoxicity against human breast cancer cells assessed as cell growth at 10 uM relative to control. The assay is classed as functional. Particulars: Cancer cell lines, read-out: Activity. The gist of the method: as §1
Assay [12] can be described thus: Cytotoxicity against human renal cancer cells assessed as cell growth at 10 uM relative to control. Format: functional. The note with it: Cancer cell lines, read-out: Activity. The gist of the method:
as §1

Assay [13] can be described thus: Cytotoxicity against human leukemia cells assessed as cell growth at 10 uM relative to control. The assay is classed as functional. Particulars: read-out: Activity. The gist of the method:
as §1

A word on the Ki: it is the dissociation constant of the complex between target and ligand, obtained from inhibition or displacement. A word on the inhibition: it is how much of the control response was suppressed.

Chain of Proteasome Macropain subunit (Homo sapiens) (P49721 whole entry): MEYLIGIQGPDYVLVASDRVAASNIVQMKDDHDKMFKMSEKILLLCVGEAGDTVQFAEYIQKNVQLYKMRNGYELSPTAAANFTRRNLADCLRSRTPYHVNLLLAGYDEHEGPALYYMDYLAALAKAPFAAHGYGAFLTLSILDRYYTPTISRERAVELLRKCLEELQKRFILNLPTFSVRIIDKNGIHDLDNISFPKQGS

For the compound `CC(C)C[C@H](NC(=O)Cn1cc(Br)c2ncccc2c1=O)B(O)O`, at Chymotrypsinogen A, the Ki entry is given as “Not Active”. Also, the inhibition result in [1] is “inactive”.

Take `CC(C)CCNC(=O)CCn1cc(Br)c2ncccc2c1=O`: the values for the Ki entry (at Chymotrypsinogen A; in assay [2] (read-out: Ki)) were “Not Active” and 80 nM, respectively. This compound also came in with an inhibition in [3] of 44%. Also, the inhibition entry in [1] is “inactive”.

`CC(C)C[C@H](NC(=O)CCn1cc(Br)c2ncccc2c1=O)B(O)O`: the Ki entry (at Chymotrypsinogen A; in assay [2]; on Proteasome component C5) was “Not Active” in each case. Besides, the inhibition in assay [4] was more than 40%. Further, the inhibition entry in assay [1] is “inactive”.

Turning to `CC(C)CCNC(=O)Cn1ccc2ccccc2c1=O`, the growth at 10 µM amounted to 100% in [5]; 97.2% in assay [6]; 102% in assay [7]; 104% in [8]; 104% in assay [9]; 101% in [10]. The growth at 10 µM in [11] is 103%; in assay [12], 97.4%; in assay [13] it was 99.5%. The inhibition result in [1] was “inactive”.

For `COc1cc2ccn(CCC(=O)N[C@@H](CC(C)C)B(O)O)c(=O)c2cc1OC`, the growth at 10 µM is 90.8% in assay [5]; 90.3% in assay [6]; 78.3% in [7]; 92.6% in [8]; 63.7% in assay [9]; 98.8% in assay [10]. The growth at 10 µM in [11] was determined as 56.9%; in assay [12], 89%; in [13] it was 59%. The results for the Ki result (on Chymotrypsinogen A; in assay [2] (read-out: Ki)) were “Not Active” and 85 nM, respectively. This compound yielded an inhibition in assay [4] of more than 40%. Also, in assay [1], the inhibition entry is “inactive”.

On to `CC(C)CCNC(=O)Cn1ccc2ccc(Br)cc2c1=O`, for which the figures for the inhibition constant (Ki) result (at Chymotrypsinogen A; in assay [2] (read-out: Ki); at Proteasome component C5) were “Not Active”, 2340 nM and “Not Active”, respectively. Moreover, the inhibition result in assay [1] is “inactive”.

As to `COc1cc2ccn(CC(=O)N[C@@H](CC(C)C)B(O)O)c(=O)c2cc1OC`, the growth at 10 µM in assay [5] amounted to 104%; in assay [6], 102%; in assay [7], 99.6%; in assay [8] it was 103%; in assay [9], 104%; in [10], 100%. Also, the growth at 10 µM in assay [11] turned out to be 99%; in [12], 98.5%; in [13] it was 98.8%. The Ki result (at Chymotrypsinogen A; in [2]; on Proteasome component C5) was “Not Active” each time. In assay [4], the inhibition was more than 40%. In addition, the inhibition entry in assay [1] was “inactive”.

As for `CC(C)C[C@H](NC(=O)Cn1ccc2ncccc2c1=O)B(O)O`, the Ki result at Chymotrypsinogen A is recorded as “Not Active”. Further, the inhibition entry in [1] was “inactive”.

On to `CC(C)CCNC(=O)CCn1ccc2ccc(Br)cc2c1=O`, for which the growth at 10 µM in assay [5] was 104%; in [6], 97.7%; in assay [7], 97.2%; in assay [8], 104%; in assay [9], 94%; in [10], 103%. Further, the growth at 10 µM in assay [11] amounted to 94.5%; in [12], 86.1%; in assay [13] it was 83.4%. In assay [1], the inhibition entry was “inactive”.

Turning to `CC(C)C[C@H](NC(=O)Cn1ccc2ccccc2c1=O)B(O)O`, the growth at 10 µM in assay [5] worked out at 57.9%; in assay [6], 75.6%; in [7], 71%; in [8], 86.7%; in [9], 43.5%; in [10], 80.2%. Also, the results for the growth at 10 µM in assay [11], in assay [12] and in assay [13] were 51.3%, 39.8% and 23.1%, respectively. Moreover, the Ki on Chymotrypsinogen A (read-out: Ki) was 9.11 µM; in [2] (read-out: Ki) it was 490 nM. The same compound came in with an inhibition in [4] of more than 40%. Besides, the inhibition result in assay [1] is “inactive”.

Consider `COc1cc2ccn(CCC(=O)NCCC(C)C)c(=O)c2cc1OC`, for which the growth at 10 µM in assay [5] amounted to 106%; in [6], 99.2%; in [7], 98%; in assay [8] it was 103%; in assay [9], 106%; in assay [10], 103%. The values for the growth at 10 µM in [11], in assay [12] and in assay [13] were 103%, 95.3% and 108%, respectively. In assay [1], the inhibition entry is “inactive”.

For the compound `CC(C)CCNC(=O)CCn1ccc2ncccc2c1=O`, the figures for the Ki (in assay [2] (read-out: Ki); on Proteasome component C5) were 4570 nM and “Not Active”, respectively. Further, in [1], the inhibition result was “inactive”.
